Series [1] can be described thus: Oral bioavailability in rat at 2 mg/kg. Conditions: in vivo. It counts as ADME, organism-based.
A short description of series [2]: Chromatographic hydrophobicity index, log D of the compound at pH 7.4 by reverse-phase HPLC analysis. As to conditions: buffer. It counts as physicochemical. An outline of the steps: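 Log D at pH 7.4 was calculated from the retention time on a fast-gradient reverse-phase HPLC run.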
Series [3] can be described thus: Time at which mouse plasma concentration stays above in vitro IC50 for RIP1 in mouse L929 cells assessed as reduction in TNFalpha/QVD-Oph-induced necroptosis in mouse at 10 mg/kg/day added to chow pellets. It counts as ADME, organism-based. Conditions: in vivo.
The nature of series [4]: Time at which mouse plasma concentration stays above in vitro IC90 for RIP1 in mouse L929 cells assessed as reduction in TNFalpha/QVD-Oph-induced necroptosis in mouse at 100 mg/kg/day added to chow pellets. It counts as ADME, organism-based. As to conditions: in vivo.
Series [5] in a line: Unbound brain to blood concentration ratio in C57BL/6 mouse at 9.6 to 96 mg/kg/day added to chow pellets. It counts as ADME, organism-based. As to conditions: po, read-out: K(p,uu,brain).
Series [6] is described as follows: Tmax in rat at 2 mg/kg, po. It counts as ADME, organism-based. Conditions: in vivo.
A short description of series [7]: Volume of distribution at steady state in rat at 1 mg/kg, iv. It counts as ADME, organism-based. As to conditions: in vivo, read-out: Vdss.
Series [8] in a line: AUC (0 to infinity) in rat at 1 mg/kg, iv. It counts as ADME, organism-based. As to conditions: in vivo. The arrangement: dose 1 mg/kg, time infinity, route intravenous. In short, it runs like this:
(§1)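 Rat pharmacokinetics: the iv arm was dosed at 1 mg/kg in 5% DMSO/20% Cavitron aqueous solution. The oral arm was dosed at 2 mg/kg in 5% DMSO/6% Cavitron aqueous solution. Bioavailability was calculated non-crossover, from average exposures in separate oral and iv studies.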

A short description of series [9]: Cmax in rat at 2 mg/kg, po. The arrangement: dose 2 mg/kg, route oral. As to conditions: in vivo. It counts as ADME, organism-based. An outline of the steps:
as §1

A short description of series [10]: AUC (0 to infinity) in monkey at 1 mg/kg, iv. It counts as ADME, organism-based, Macaca mulatta. The arrangement: dose 1 mg/kg, time infinity, route intravenous. As to conditions: rhesus monkey, in vivo.
Series [11] can be described thus: AUC (0 to infinity) in mouse at 2 mg/kg, iv. It counts as ADME, organism-based. More on the design: dose 2 mg/kg, time infinity, route intravenous. As to conditions: in vivo.
Series [12] can be described thus: Oral bioavailability in monkey at 2 mg/kg. It counts as ADME, organism-based, Macaca mulatta. As to conditions: rhesus monkey, in vivo.
A short description of series [13]: Cmax in monkey at 2 mg/kg, po. It counts as ADME, organism-based, Macaca mulatta. The arrangement: dose 2 mg/kg, route oral. As to conditions: rhesus monkey, in vivo.
The nature of series [14]: AUC (0 to infinity) in minipig at 1 mg/kg, iv. It counts as ADME, organism-based, Sus scrofa. More on the design: dose 1 mg/kg, route intravenous, time infinity. As to conditions: pig, in vivo.
Series [15] is described as follows: Volume of distribution at steady state in minipig at 1 mg/kg, iv. It counts as ADME, organism-based, Sus scrofa. As to conditions: pig, in vivo, read-out: Vdss.
A short description of series [16]: Cmax in mouse at 30 mg/kg, po. It counts as ADME, organism-based. The arrangement: dose 30 mg/kg, route oral. As to conditions: in vivo. In short, it runs like this:
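Mouse pharmacokinetics: the iv arm received 2 mg/kg in 5% DMSO/20% Cavitron aqueous solution. The oral arm received 30 mg/kg as a suspension in 1% aqueous methylcellulose.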

A short description of series [17]: Tmax in minipig at 2 mg/kg, po. It counts as ADME, organism-based, Sus scrofa. As to conditions: pig, in vivo.
Series [18] in a line: Tmax in mouse at 30 mg/kg, po. It counts as ADME, organism-based. As to conditions: in vivo.
A short description of series [19]: Oral bioavailability in minipig at 2 mg/kg. It counts as ADME, organism-based, Sus scrofa. As to conditions: pig, in vivo.
A short description of series [20]: Solubility of the compound in fasted state simulated intestinal fluid measured after 4 hrs. It counts as physicochemical.
Series [21] can be described thus: Tmax in monkey at 2 mg/kg, po. As to conditions: rhesus monkey, in vivo. It counts as ADME, organism-based, Macaca mulatta.
Series [22] can be described thus: Volume of distribution at steady state in monkey at 1 mg/kg, iv. It counts as ADME, organism-based, Macaca mulatta. Conditions: rhesus monkey, in vivo, read-out: Vdss.
The nature of series [23]: Cmax in minipig at 2 mg/kg, po. It counts as ADME, organism-based, Sus scrofa. More on the design: dose 2 mg/kg, route oral. As to conditions: pig, in vivo.
Series [24] can be described thus: Volume of distribution at steady state in mouse at 2 mg/kg, iv. As to conditions: in vivo, read-out: Vdss. It counts as ADME, organism-based.

Structures are written as SMILES. In brackets after ≈: the same amount, converted by molar mass.

For orientation: chromatographic logD means a lipophilicity value derived from retention on a column. A word on the Tmax: it is the time at which the peak concentration occurs. In general, AUC(0-inf) refers to the area under the concentration-time curve extrapolated to infinity. One may read the Cmax as the maximum level reached in the sampled fluid or tissue. Regarding `N#Cc1cc(N2CCC(C(=O)N3N=CC[C@H]3c3cc(F)cc(F)c3)CC2)ncn1`, the bioavailability in [1] came out at 88%. In series [2], this molecule gave a chromatographic logD of 5. Moreover, the Time in series [3] and in [4] was above 24 h throughout. In [5], the Kp uu stood at 2.5. The Tmax in [6] was 30 min. For the same molecule, the Vd in series [7] is 4.6 L/kg. Moreover, the area under the curve AUC(0-inf) in series [8] was found to be 410 ng·h/mL. For the same molecule, the peak level in series [9] (Cmax) was 215 ng/mL.

The term solubility denotes the concentration that dissolves in the medium under given conditions. Regarding `Cc1nnc(N2CCC(C(=O)N3N=CC[C@H]3c3cc(F)cc(F)c3)CC2)o1`, the AUC(0-inf) stood at 3100 ng·h/mL in series [10], 1100 ng·h/mL in [11], 1300 ng·h/mL in series [14] and 1300 ng·h/mL in [8]. In addition, the bioavailability in [1] turned out to be 130%; in [12] it was 40%; in series [19], 65%. Besides, the maximum concentration (Cmax) in series [13] amounted to 480 ng/mL; in series [16] it was 5410 ng/mL; in series [23], 576 ng/mL; in [9], 1100 ng/mL. For the same molecule, the Vd in series [15] came to 1.3 L/kg; in series [22], 1.1 L/kg; in [7] it was 1.3 L/kg; in series [24], 1.8 L/kg. In series [2], this molecule displayed a chromatographic logD of 3.6. For the same molecule, the time to peak (Tmax) in [17] was 80 min; in series [18], 30 min; in series [21] it was 120 min; in series [6] it was 25 min. The molecule also displayed a solubility at 4 h in series [20] of 250 µg/mL (≈ 666 µM).

The values above are taken from ChEMBL document CHEMBL4350963, “Discovery and Lead-Optimization of 4,5-Dihydropyrazoles as Mono-Kinase Selective, Orally Bioavailable and Efficacious Inhibitors of Receptor Interacting Protein 1 (RIP1) Kinase” (J Med Chem, 2019).
